Laboratory results as given in PMC9080015 (RSC Advances, 2018).
Like-named read-outs stand apart in the source and are kept apart here.

Key:
Format in all cases: biochemical
recombinant human CYP1B1 = molecular target: T1, recombinant human CYP1B1 (Homo sapiens, UniProt Q16678); test: EROD assay, recombinant human CYP1B1 inhibition; conditions: for IC50 ratio 1A1/1B1: selectivity for CYP1B1 over CYP1A1; for IC50 ratio 1A2/1B1: selectivity for CYP1B1 over CYP1A2
T1 sequence (Q16678 1-543): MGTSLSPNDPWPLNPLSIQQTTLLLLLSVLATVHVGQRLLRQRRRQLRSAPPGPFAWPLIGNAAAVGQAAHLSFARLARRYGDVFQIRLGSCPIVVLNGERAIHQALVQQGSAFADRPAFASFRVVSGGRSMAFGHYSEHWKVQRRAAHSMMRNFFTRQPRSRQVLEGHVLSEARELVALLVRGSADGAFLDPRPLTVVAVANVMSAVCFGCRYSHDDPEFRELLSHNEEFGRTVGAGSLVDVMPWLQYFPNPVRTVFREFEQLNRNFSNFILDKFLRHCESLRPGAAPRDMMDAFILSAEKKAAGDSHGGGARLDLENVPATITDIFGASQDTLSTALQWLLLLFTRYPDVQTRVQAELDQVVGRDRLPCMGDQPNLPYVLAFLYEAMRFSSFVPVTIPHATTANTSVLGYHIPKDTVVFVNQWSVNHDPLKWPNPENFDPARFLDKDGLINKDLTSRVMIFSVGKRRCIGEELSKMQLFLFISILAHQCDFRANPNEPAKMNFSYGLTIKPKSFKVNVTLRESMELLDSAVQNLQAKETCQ

CYP1A1 = molecular target: T2, CYP1A1 (Homo sapiens, UniProt P04798); test: EROD assay, recombinant human CYP1A1 inhibition
T2 sequence (P04798 1-512): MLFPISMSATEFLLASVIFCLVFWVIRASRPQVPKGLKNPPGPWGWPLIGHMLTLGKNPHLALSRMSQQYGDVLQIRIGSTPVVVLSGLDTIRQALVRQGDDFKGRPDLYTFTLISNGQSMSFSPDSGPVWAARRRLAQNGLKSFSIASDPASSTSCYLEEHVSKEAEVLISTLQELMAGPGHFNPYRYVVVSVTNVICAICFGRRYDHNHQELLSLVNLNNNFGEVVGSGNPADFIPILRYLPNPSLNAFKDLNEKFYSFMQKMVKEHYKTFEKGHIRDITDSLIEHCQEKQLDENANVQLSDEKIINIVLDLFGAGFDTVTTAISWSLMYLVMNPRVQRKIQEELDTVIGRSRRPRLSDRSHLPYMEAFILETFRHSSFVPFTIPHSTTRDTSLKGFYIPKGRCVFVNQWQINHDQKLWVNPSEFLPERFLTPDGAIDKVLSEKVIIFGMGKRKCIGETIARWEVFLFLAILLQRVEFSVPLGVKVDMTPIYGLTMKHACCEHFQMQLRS
In short: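 Supersomes with P450 reductase. Test compound is taken from 10 mM DMSO stock into Tris–HCl pH 7.4 (final DMSO <1% v/v), at several concentrations. Methanol stop. Resorufin fluorescence read at ex 544/em 590 nm. IC50 from nonlinear regression, log(inhibitor) vs normalized response, variable slope.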

CYP1A2 = molecular target: T3, CYP1A2 (Homo sapiens, UniProt P05177); test: EROD assay, recombinant human CYP1A2 inhibition
T3 sequence (P05177 2-516 limits assumed): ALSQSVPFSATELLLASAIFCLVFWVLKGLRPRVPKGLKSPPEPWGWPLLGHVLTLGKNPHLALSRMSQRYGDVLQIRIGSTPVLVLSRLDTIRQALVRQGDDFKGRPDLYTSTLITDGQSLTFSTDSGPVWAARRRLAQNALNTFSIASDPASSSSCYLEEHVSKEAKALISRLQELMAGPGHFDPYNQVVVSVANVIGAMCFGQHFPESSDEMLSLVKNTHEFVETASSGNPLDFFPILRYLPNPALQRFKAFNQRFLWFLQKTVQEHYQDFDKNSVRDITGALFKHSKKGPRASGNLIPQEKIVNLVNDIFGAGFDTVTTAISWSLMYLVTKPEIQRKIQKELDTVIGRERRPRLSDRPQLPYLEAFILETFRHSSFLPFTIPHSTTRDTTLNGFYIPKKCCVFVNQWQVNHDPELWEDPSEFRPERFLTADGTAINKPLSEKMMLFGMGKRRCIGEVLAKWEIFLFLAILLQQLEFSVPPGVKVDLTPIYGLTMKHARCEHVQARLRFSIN

[1] = read-out: IC50 values (nM) 1B1, EROD assay, 20 fmol CYP1B1, 150 nM 7-ER, 37 °C, 35 min

## COc1cc2c(=O)cc(-c3ccccc3)[nH]c2c2c(OC)cccc12 [Compound 5a, 6,10-Dimethoxy-2-phenylbenzo[h]quinolin-4(1H)-one]
Recombinant human CYP1B1
  IC50: 16.6 nM
  IC50 ratio 1A1/1B1: 0.8
  IC50 ratio 1A2/1B1: 8.9
CYP1A1
  IC50: 12.6 nM
CYP1A2
  IC50: 148 nM

## COc1cc2c(=O)cc(-c3cccc(F)c3)[nH]c2c2c(OC)cccc12 [Compound 5c, 2-(3-Fluorophenyl)-6,10-dimethoxybenzo[h]quinolin-4(1H)-one]
Recombinant human CYP1B1
  IC50: 7.8 nM
  IC50 ratio 1A1/1B1: 5.0
  IC50 ratio 1A2/1B1: 42.4
CYP1A1
  IC50: 39.3 nM
CYP1A2
  IC50: 331 nM

## O=c1c(O)c(-c2ccccc2)[nH]c2c1ccc1ccccc12 [Compound 3a, 3-Hydroxy-2-phenylbenzo[h]quinolin-4(1H)-one]
Recombinant human CYP1B1
  IC50: 86.7 nM
  IC50 ratio 1A1/1B1: 10.4
  IC50 ratio 1A2/1B1: >57.7
CYP1A1
  IC50: 898 nM
CYP1A2
  IC50: > 5000 nM

## COc1cc2c(=O)cc(-c3ccc(C(F)(F)F)cc3)[nH]c2c2c(OC)cccc12 [Compound 5i, 6,10-Dimethoxy-2-(4-(trifluoromethyl)phenyl)benzo[h]quinolin-4(1H)-one]
Recombinant human CYP1B1
  IC50: 34.4 nM
  IC50 ratio 1A1/1B1: 8.7
  IC50 ratio 1A2/1B1: 38.9
CYP1A1
  IC50: 300 nM
CYP1A2
  IC50: 1340 nM

## O=c1c(O)c(-c2ccc(O)cc2)[nH]c2c1ccc1ccccc12 [Compound 3c, 3-Hydroxy-2-(4-hydroxyphenyl)benzo[h]quinolin-4(1H)-one]
Recombinant human CYP1B1
  IC50: 142 nM
  IC50 ratio 1A1/1B1: 3.7
  IC50 ratio 1A2/1B1: >35.3
CYP1A1
  IC50: 525 nM
CYP1A2
  IC50: > 5000 nM

## COc1cc(C2CC(=O)c3ccc4ccccc4c3N2)cc(OC)c1OC (stereo not drawn) [Compound 1b, 2-(3,4,5-Trimethoxyphenyl)-2,3-dihydrobenzo[h]quinolin-4(1H)-one]
Recombinant human CYP1B1
  IC50: 20.2 nM
  IC50 ratio 1A1/1B1: 2.2
  IC50 ratio 1A2/1B1: >247.5
CYP1A1
  IC50: 44.6 nM
CYP1A2
  IC50: > 5000 nM

## COc1cccc(-c2cc(=O)c3cc(OC)c4cccc(OC)c4c3[nH]2)c1 [Compound 5f, 6,10-Dimethoxy-2-(3-methoxyphenyl)benzo[h]quinolin-4(1H)-one]
Recombinant human CYP1B1
  IC50: 7.1 nM
  IC50 ratio 1A1/1B1: 5.0
  IC50 ratio 1A2/1B1: 26.8
CYP1A1
  IC50: 35.8 nM
CYP1A2
  IC50: 190 nM

## COc1cc2c(=O)cc(-c3ccc(F)cc3)[nH]c2c2c(OC)cccc12 [Compound 5g, 2-(4-Fluorophenyl)-6,10-dimethoxybenzo[h]quinolin-4(1H)-one]
Recombinant human CYP1B1
  IC50 ratio 1A1/1B1: 2.7
  IC50 ratio 1A2/1B1: 540.3
CYP1A2
  IC50: 2110 nM

## O=c1c(O)c(-c2ccccc2F)[nH]c2c1ccc1ccccc12 [Compound 3b, 2-(2-Fluorophenyl)-3-hydroxybenzo[h]quinolin-4(1H)-one]
Recombinant human CYP1B1
  IC50: 85.9 nM
  IC50 ratio 1A1/1B1: 20.8
  IC50 ratio 1A2/1B1: >58.2
CYP1A1
  IC50: 1780 nM
CYP1A2
  IC50: > 5000 nM

## O=C1CC(c2ccccc2)Nc2c1ccc1ccccc21 (stereo not drawn) [Compound 1a, 2-Phenyl-2,3-dihydrobenzo[h]quinolin-4(1H)-one]
Recombinant human CYP1B1
  IC50: 131 nM
  IC50 ratio 1A1/1B1: 3.1
  IC50 ratio 1A2/1B1: 7.3
CYP1A1
  IC50: 405 nM
CYP1A2
  IC50: 953 nM

## O=c1cc(-c2ccccc2)[nH]c2c1ccc1ccccc12 [Compound 3e, 2-Phenylbenzo[h]quinolin-4(1H)-one]
Recombinant human CYP1B1
  IC50: 17.3 nM
  IC50 ratio 1A1/1B1: 6.0
  IC50 ratio 1A2/1B1: 27.9
CYP1A1
  IC50: 103 nM
CYP1A2
  IC50: 483 nM

## O=C1CC(c2cccc(F)c2)Nc2c1ccc1ccccc21 (stereo not drawn) [Compound 1d, 2-(3-Fluorophenyl)-2,3-dihydrobenzo[h]quinolin-4(1H)-one]
Recombinant human CYP1B1
  IC50: 98.6 nM
  IC50 ratio 1A1/1B1: 5.0
  IC50 ratio 1A2/1B1: 10.6
CYP1A1
  IC50: 493 nM
CYP1A2
  IC50: 1050 nM

## COc1cc(-c2cc(=O)c3cc(OC)c4cccc(OC)c4c3[nH]2)cc(OC)c1OC [Compound 5j, 6,10-Dimethoxy-2-(3,4,5-trimethoxyphenyl)benzo[h]quinolin-4(1H)-one]
Recombinant human CYP1B1
  IC50: 164 nM
  IC50 ratio 1A1/1B1: 4.9
  IC50 ratio 1A2/1B1: >30.5
CYP1A1
  IC50: 809 nM
CYP1A2
  IC50: > 5000 nM

## COc1cc(-c2ccccc2)nc2c1ccc1ccccc12 [Compound 4b, 4-Methoxy-2-phenylbenzo[h]quinoline]
Recombinant human CYP1B1; EROD assay, 20 fmol CYP1B1, 150 nM 7-ER, 37 °C, 35 min
  IC50 values (nM) 1B1: no longer a CYP1 inhibitor
Recombinant human CYP1B1; [1]
  IC50: > 5000 nM
CYP1A1; human, recombinant human CYP1A1 with P450 reductase (Supersomes), pH 7.4, probe 7-ethoxyresorufin (7-ER), 150 nM
  IC50 at 15 min: > 5 µM
CYP1A2; human, recombinant human CYP1A2 with P450 reductase (Supersomes), pH 7.4, probe 7-ethoxyresorufin (7-ER), 150 nM
  IC50 at 50 min: > 5 µM

## COc1cc2c(=O)cc(-c3cccc(Cl)c3)[nH]c2c2c(OC)cccc12 [Compound 5d, 2-(3-Chlorophenyl)-6,10-dimethoxybenzo[h]quinolin-4(1H)-one]
Recombinant human CYP1B1
  IC50: 27.6 nM
  IC50 ratio 1A1/1B1: 1.1
  IC50 ratio 1A2/1B1: 3.1
CYP1A1
  IC50: 29.4 nM
CYP1A2
  IC50: 84.5 nM

## COc1cc2c(=O)cc(-c3ccccc3F)[nH]c2c2c(OC)cccc12 [Compound 5b, 2-(2-Fluorophenyl)-6,10-dimethoxybenzo[h]quinolin-4(1H)-one]
Recombinant human CYP1B1
  IC50: 27.9 nM
  IC50 ratio 1A1/1B1: 0.9
  IC50 ratio 1A2/1B1: 6.2
CYP1A1
  IC50: 26.4 nM
CYP1A2
  IC50: 174 nM

## O=C1c2ccc3ccccc3c2N[C@@H](c2ccccc2)[C@H]1O [Compound 2a, (2S,3R) 3-Hydroxy-2-phenyl-2,3-dihydrobenzo[h]quinolin-4(1H)-one]
Recombinant human CYP1B1
  IC50: 260 nM
  IC50 ratio 1A1/1B1: 2.3
  IC50 ratio 1A2/1B1: 5.4
CYP1A1
  IC50: 588 nM
CYP1A2
  IC50: 1410 nM

## 2-Phenylbenzo[h]quinolin-4-ol [Compound 4a]
Recombinant human CYP1B1; [1]
  IC50: 7.6 nM
Recombinant human CYP1B1
  IC50 ratio 1A1/1B1: 2.4
  IC50 ratio 1A2/1B1: 19.3
CYP1A1; read-out: IC50 values (nM) 1A1, EROD assay, 10 fmol CYP1A1, 150 nM 7-ER, 37 °C, 15 min
  IC50: 18.5 nM
CYP1A2; read-out: IC50 values (nM) 1A2, EROD assay, 60 fmol CYP1A2, 150 nM 7-ER, 37 °C, 50 min
  IC50: 147 nM

## COc1ccc(-c2cc(=O)c3cc(OC)c4cccc(OC)c4c3[nH]2)cc1 [Compound 5h, 6,10-Dimethoxy-2-(4-methoxyphenyl)benzo[h]quinolin-4(1H)-one]
Recombinant human CYP1B1
  IC50 ratio 1A1/1B1: 15.8
  IC50 ratio 1A2/1B1: >1219.5
CYP1A2
  IC50: > 5000 nM
